pIC50: −log10 of the molar value. “And” between values parts separate entries of the source, which are not always exact repeats. Identical values can stand only once. Like-named read-outs stand apart in the source and are kept apart here.
How the values were obtained:
TAg = settings: read-out: IC50 for MAL2-11B; ref 21 (Huryn et al.); cited from earlier work
[1] = target: SV40 large T antigen ATPase activity (Simian virus 40, UniProt P03070); assay: SV40 TAg ATPase primary assay; type: biochemical; settings: 1% DMSO; for pIC50: 1536-well, ADP Hunter, 1 mM ATP
In short: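 Purified TAg (10.8 ng/well, added from 14.4 ng/µL) in 100 mM Tris-HCl pH 7.4, 20 mM KCl, 6 mM MgCl2, 0.1 mg/mL BSA; control added before enzyme, preincubated 30 min ambient; 5 mM ATP stock added, 120 min ambient; 1.25 µL reaction. ADP Hunter fluorescence, ex/em 530/590 nm bottom read. % inhibition normalized to median enzyme control and high-dose control wells.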

[2] = Compound aggregation in steady-state ATP assays; type: physicochemical; settings: 20-μL steady-state ATP assay; previously observed in the laboratory
BSC-40 cells = assay: Cytotoxicity in BSC-40 cells; type: cell-based, African green monkey; settings: cells + compound only, 5 days
[3] = tested on: TAg-dependent DNA replication; assay: TAg-dependent DNA replication assay; type: biochemical, SV40; settings: HeLa cell lysate, radiolabelled nucleotides
In short: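 TAg recruits replication machinery from HeLa cell lysate to copy a reporter plasmid carrying the SV40 origin, incorporating trace radiolabelled nucleotides over time. Test compound added at 30, 100 and 300 µM.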

[4] = tested on: Microtubule-associated protein tau; settings: PubChem, tau aggregation; cited from earlier work
[5] = tested on: Phosphopantetheinyl transferase; settings: PubChem; cited from earlier work
Mint1 = settings: PubChem; cited from earlier work
[6] = tested on: Nuclear receptor ROR-gamma; settings: PubChem; cited from earlier work
[7] = tested on: Hydroxyprostaglandin dehydrogenase 15-(NAD) isoform 1; settings: PubChem; cited from earlier work
Aldehyde dehydrogenase 1 = settings: PubChem; cited from earlier work
SV40 virus = assay: Cytoprotection assay with SV40 virus in BSC-40 cells; type: cell-based; settings: 50 μM, BSC-40 cells + SV40, 120 h

Chain of SV40 large T antigen ATPase activity (P03070 whole entry): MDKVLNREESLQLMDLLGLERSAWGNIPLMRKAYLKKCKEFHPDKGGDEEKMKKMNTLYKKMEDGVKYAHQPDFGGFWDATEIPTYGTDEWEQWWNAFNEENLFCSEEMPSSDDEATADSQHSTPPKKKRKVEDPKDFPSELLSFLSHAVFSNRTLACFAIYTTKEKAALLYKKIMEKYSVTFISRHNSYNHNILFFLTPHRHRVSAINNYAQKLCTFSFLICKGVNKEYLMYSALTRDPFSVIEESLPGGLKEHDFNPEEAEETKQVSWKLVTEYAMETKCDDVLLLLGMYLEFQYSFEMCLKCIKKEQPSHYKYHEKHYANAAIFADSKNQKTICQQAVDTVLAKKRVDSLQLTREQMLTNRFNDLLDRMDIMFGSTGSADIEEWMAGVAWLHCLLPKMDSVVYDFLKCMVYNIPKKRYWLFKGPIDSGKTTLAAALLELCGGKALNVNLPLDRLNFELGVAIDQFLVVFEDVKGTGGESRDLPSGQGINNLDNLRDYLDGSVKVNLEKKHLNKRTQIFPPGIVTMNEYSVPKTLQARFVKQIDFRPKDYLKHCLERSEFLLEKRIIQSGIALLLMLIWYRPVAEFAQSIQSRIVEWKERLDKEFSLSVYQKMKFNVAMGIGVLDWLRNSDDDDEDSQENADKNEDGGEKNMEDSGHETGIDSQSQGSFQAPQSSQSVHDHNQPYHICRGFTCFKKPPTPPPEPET

| Compound | effect on TAg-dependent DNA replication at 300 μM [3] | identified as hit (inhibitor) against target [4] | identified as hit (inhibitor) against target [5] | identified as hit (inhibitor) against target (Mint1) | identified as hit (inhibitor) against target [6] | identified as hit (inhibitor) against target [7] | identified as hit (inhibitor) against target (Aldehyde dehydrogenase 1) | also measured |
| --- | --- | --- | --- | --- | --- | --- | --- | --- |
| CC1=C(C(=O)OCc2ccccc2)C(c2ccc(-c3ccccc3)cc2)NC(=O)N1CCCCCC(=O)O (stereo not shown) [MAL2-11B, reference compound] |  |  |  |  |  |  |  | pIC50 (TAg): 4.30; inhibition of TAg activity ([1]; MAL2-11B at 100 μM final, average): 80%; pIC50 ([1]; read-out: IC50, inhibition of TAg ATPase activity in the primary assay): 4.71; final concentration at which compound aggregation was observed [2]: > 300 µM |
| CC(C)(c1ccc(O)cc1)c1ccc(O)cc1 [SID 92277586, Bisphenol A] | complete inhibition |  |  |  |  |  |  | TC50 (50% toxic concentration) (BSC-40 cells): 7.94 µM; pIC50 ([1]; IC50, inhibition of TAg ATPase activity in the primary assay): 4.39 and 4.38; effect on TAg-dependent DNA replication at 100 μM ([3]; 100 μM): some inhibition |
| Cc1cc(C)c2c(=O)n(CC(=O)Nc3cccc(Cl)c3C)sc2n1 [SID 85281218] |  | Microtubule-associated protein tau | Phosphopantetheinyl transferase | Mint1 | Nuclear receptor ROR-gamma |  |  |  |
| Nc1nc2ccc(S(=O)(=O)N3CCCCC3)cc2s1 [SID 85281217] |  | Microtubule-associated protein tau | Phosphopantetheinyl transferase | Mint1 |  | Hydroxyprostaglandin dehydrogenase 15-(NAD) isoform 1 | Aldehyde dehydrogenase 1 |  |
| ClC(Cl)(c1nnnn1-c1ccccc1)c1nnnn1-c1ccccc1 [SID 85281215] | DNA replication was absent | Microtubule-associated protein tau | Phosphopantetheinyl transferase | Mint1 | Nuclear receptor ROR-gamma | Hydroxyprostaglandin dehydrogenase 15-(NAD) isoform 1 | Aldehyde dehydrogenase 1 | sustained cell viability in the cytoprotection assay (SV40 virus): 16% |
